Assay results pooled from the literature.
Compare with care: the assays were run in different laboratories.
Sample: plasma

C[C@H]1[C@@H](O)O[C@@H]2O[C@@]3(C)CC[C@H]4[C@H](C)CC[C@@H]1[C@@]24OO3 — Cmax (male Sprague-Dawley rat; oral; 10 mg/kg): 169 ng/mL
CCCCCCCCCC(=O)N[C@@H](Cc1c[nH]c2ccccc12)C(=O)N[C@H](CC(N)=O)C(=O)N[C@@H](CC(=O)O)C(=O)N[C@@H]1C(=O)NCC(=O)N[C@@H](CCCN)C(=O)N[C@@H](CC(=O)O)C(=O)N[C@H](C)C(=O)N[C@@H](CC(=O)O)C(=O)NCC(=O)N[C@H](CO)C(=O)N[C@@H]([C@H](C)CC(=O)O)C(=O)N[C@@H](CC(=O)c2ccccc2N)C(=O)O[C@@H]1C — Cmax (male Wistar rat; subcutaneous; 125 mg/kg; single dose): 205000 ng/mL
C[C@@]12C[C@@]3(O)O[C@@H](O1)[C@]1(COC(=O)c4ccccc4)[C@H]3C[C@@]12O[C@@H]1O[C@H](CO)[C@@H](O)[C@H](O)[C@H]1O — Cmax (male Sprague-Dawley rat; oral; 80 mg/kg): 1.13 ng/mL
O=C1CCC(N2Cc3cc(C4CCN(Cc5ccccc5)CC4)ccc3C2=O)C(=O)N1 (centres unmarked) — Cmax (male Sprague-Dawley rat; oral; 3 mg/kg): 72.7 ng/mL
COc1cc(-c2cc(C(C)=O)n3ccccc23)c(OC)cc1Cn1ccnc1 — Cmax (male Sprague-Dawley rat; oral; 5 mg/kg): 876 ng/mL
C1=C/COCc2cc(ccc2OCCN2CCCC2)Nc2nccc(n2)-c2cccc(c2)COC/1 — Cmax (male Sprague-Dawley rat; oral; 36 mg/kg): 333 ng/mL
COc1ccc(N(Cc2csc(-c3ccccc3)n2)C(=O)CCCCCC(=O)NO)cc1 — Cmax (female Sprague-Dawley rat; intravenous; 5 mg/kg): 150 ng/mL
CCCCC(=O)Nc1ccc(-c2ccc3ncn(CCC)c(=O)c3c2)cn1 — Cmax (male rat; oral; 10 mg/kg): 966 ng/mL
CC[C@@H]([C@H](C)O)n1ncn(-c2ccc(N3CCN(c4ccc(OC[C@@H]5CO[C@@](Cn6cncn6)(c6ccc(F)cc6F)C5)cc4)CC3)cc2)c1=O — Cmax (Sprague-Dawley rat; oral; 40 mg/kg): 703 ng/mL
C[C@H]1Oc2cc(cnc2N)-c2c(nn(C)c2C#N)CN(C)C(=O)c2ccc(F)cc21 — Cmax (Sprague-Dawley rat; intravenous; 1 mg/kg; single dose): 2250 ng/mL
CCOc1c([C@H](C)n2nc(C)c3c(N)ncnc32)cc(Cl)c(F)c1[C@@H]1CNC(=O)C1 — Cmax (male Sprague-Dawley rat; oral; 2 mg/kg; single dose): 666 ng/mL
Nc1ccn([C@@H]2O[C@H](CO)[C@@H](O)C2(F)F)c(=O)n1 — Cmax (male Sprague-Dawley rat; intraperitoneal; 5 mg/kg): 12500 ng/mL
CONC(=O)c1cccc2c1cc(C)n2-c1nc2c(c(NCc3ccccc3)n1)CCCN2 — Cmax (male Sprague-Dawley rat; intravenous; 1 mg/kg; single dose): 28.2 ng/mL
CCCc1nc2c(C)cc(-c3nc4ccccc4n3C)cc2n1Cc1ccc(-c2ccccc2C(=O)O)cc1 — Cmax (male Sprague-Dawley rat; oral; 8 mg/kg; single dose): 136 ng/mL
COc1nc(-c2cccc(-c3ccccc3)c2C)ccc1CNCCNC(=O)CCCCCCCCCCC(=O)N1CCN(CCNC(=O)c2cc3c(=O)n4cccc(C)c4nc3n(CCc3cccs3)c2=N)CC1 — Cmax (male Sprague-Dawley rat; intravenous; 2 mg/kg): 1800 ng/mL
C=CC(=O)N1CCC[C@@H](n2nc(-c3ccc(Oc4ccccc4)cc3)c3c(N)ncnc32)C1 — Cmax (rat; oral; 40 mg/kg): 84.4 ng/mL
CCN(CC)Cc1ccc2cc(COC(=O)Nc3ccc(C(=O)NO)cc3)ccc2c1 — Cmax (male Sprague-Dawley rat; oral; 10 mg/kg): 2650 ng/mL
